Source: ChEMBL document CHEMBL3632581, “Dimers of Melampomagnolide B Exhibit Potent Anticancer Activity against Hematological and Solid Tumor Cells” (J Med Chem, 2015)

Columns and labels:
[1] = system: CCRF-CEM; experiment: Cytotoxicity against human CCRF-CEM cells after 48 hrs by SRB assay; format: functional
Summary of the method: (§1)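 NCI-60 five-dose screen at 10−8 to 10−4 M. Cells were plated at 5,000–40,000/well in RPMI 1640 with 5% FBS and 2 mM L-glutamine, then preincubated 24 h, and time-zero plates were TCA-fixed. Compound was added from DMSO stocks and exposed 48 h at 37 °C. Cells were TCA-fixed, SRB-stained, and read at 515 nm. LC50 is the concentration halving the cell population through cell death.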

[2] = system: UACC-62; experiment: Cytotoxicity against human UACC62 cells after 48 hrs by SRB assay; format: functional; details: UACC-62, 48 h
Summary of the method: (§2)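 NCI-60 screen: cells grown in RPMI 1640 with 5% FBS and 2 mM L-glutamine, plated at 5,000–40,000 cells/well by doubling time, and preincubated 24 h at 37 °C before drug. Drug was diluted from DMSO stock and given at five concentrations, 10−4 to 10−8 M, for 48 h. Cells fixed with cold TCA, SRB stained, OD read at 515 nm against time-zero and vehicle plates. LC50 taken as the concentration that halves cell population through cell death.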

[3] = system: OVCAR-4; experiment: Cytotoxicity against human OVCAR4 cells after 48 hrs by SRB assay; format: functional; details: OVCAR-4, 48 h; summary of the method: as §1
[4] = Potency index, ratio of parthenolide EC50 to compound EC50 for human M9-ENL1 cells; format: functional
[5] = Antileukemic activity against human AML01 cells after 24 hrs by annexin V/7-AAD staining-based flow cytometric analysis; format: functional, cell-based
Summary of the method: (§3)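 Primary AML specimens from consenting donors, isolated by Ficoll-Paque gradient and sometimes cryopreserved. Cells were held 1 h in serum-free IMDM with 20% BIT 9500, LDL and β-mercaptoethanol before drug (DMSO stock diluted in PBS, ≤0.5% DMSO final). Exposure was 24 h over 0.5-10 μM. Annexin V/7-AAD double-negative cells, normalized to vehicle, gave the EC50. Run in triplicate.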

[6] = system: SF-295; experiment: Cytotoxicity against human SF295 cells after 48 hrs by SRB assay; format: functional; details: SF-295, 48 h; summary of the method: as §1
[7] = system: COLO 205; experiment: Cytotoxicity against human COLO205 cells after 48 hrs by SRB assay; format: functional; details: COLO 205, 48 h; summary of the method: as §1
[8] = system: TK-10; experiment: Cytotoxicity against human TK10 cells after 48 hrs by SRB assay; format: functional; details: TK-10, 48 h; summary of the method: as §2
[9] = system: ACHN; experiment: Cytotoxicity against human ACHN cells after 48 hrs by SRB assay; format: functional; summary of the method: as §1
[10] = system: PC-3; experiment: Cytotoxicity against human PC3 cells after 48 hrs by SRB assay; format: functional; details: PC-3, 48 h; summary of the method: as §1
[11] = system: 786-0; experiment: Cytotoxicity against human 786-0 cells after 48 hrs by SRB assay; format: functional; details: 786-0, 48 h; summary of the method: as §1
[12] = system: SK-MEL-2; experiment: Cytotoxicity against human SK-MEL-2 cells after 48 hrs by SRB assay; format: functional; details: SK-MEL-2, 48 h; summary of the method: as §1
[13] = system: SK-OV-3; experiment: Cytotoxicity against human SKOV3 cells after 48 hrs by SRB assay; format: functional; details: SK-OV-3, 48 h; summary of the method: as §1
[14] = system: A498; experiment: Cytotoxicity against human A498 cells after 48 hrs by SRB assay; format: functional; details: A498, 48 h; summary of the method: as §1
[15] = system: M14; experiment: Cytotoxicity against human M14 cells after 48 hrs by SRB assay; format: functional; details: M14, 48 h; summary of the method: as §1
[16] = system: SN12C; experiment: Cytotoxicity against human SN12C cells after 48 hrs by SRB assay; format: functional; summary of the method: as §1
[17] = system: Malme-3M; experiment: Cytotoxicity against human MALME-3M cells after 48 hrs by SRB assay; format: functional; summary of the method: as §1
[18] = system: HCC 2998; experiment: Cytotoxicity against human HCC2998 cells after 48 hrs by SRB assay; format: functional; details: HCC 2998, 48 h; summary of the method: as §1
[19] = system: KM12; experiment: Cytotoxicity against human KM12 cells after 48 hrs by SRB assay; format: functional; details: KM12, 48 h; summary of the method: as §1
[20] = system: OVCAR-8; experiment: Cytotoxicity against human OVCAR8 cells after 48 hrs by SRB assay; format: functional; details: OVCAR-8, 48 h; summary of the method: as §1
[21] = system: K562; experiment: Cytotoxicity against human K562 cells after 48 hrs by SRB assay; format: functional; details: K562, 48 h; summary of the method: as §1
[22] = system: SW-620; experiment: Cytotoxicity against human SW620 cells after 48 hrs by SRB assay; format: functional; details: SW-620, 48 h; summary of the method: as §2
[23] = Antileukemic activity against human AML05 cells after 24 hrs by annexin V/7-AAD staining-based flow cytometric analysis; format: functional, cell-based; summary of the method: as §3
[24] = system: SR; experiment: Cytotoxicity against human SR cells after 48 hrs by SRB assay; format: functional; summary of the method: as §2
[25] = system: OVCAR-5; experiment: Cytotoxicity against human OVCAR5 cells after 48 hrs by SRB assay; format: functional; details: OVCAR-5, 48 h; summary of the method: as §1
[26] = system: SNB-75; experiment: Cytotoxicity against human SNB75 cells after 48 hrs by SRB assay; format: functional; details: SNB-75, 48 h; summary of the method: as §1
[27] = system: HCT-15; experiment: Cytotoxicity against human HCT15 cells after 48 hrs by SRB assay; format: functional; details: HCT-15, 48 h; summary of the method: as §1
[28] = system: UO-31; experiment: Cytotoxicity against human UO31 cells after 48 hrs by SRB assay; format: functional; details: UO-31, 48 h; summary of the method: as §2
[29] = system: LOX IMVI; experiment: Cytotoxicity against human LOXIMVI cells after 48 hrs by SRB assay; format: functional; summary of the method: as §1
[30] = system: NCI-H23; experiment: Cytotoxicity against human NCI-H23 cells after 48 hrs by SRB assay; format: functional; details: NCI-H23, 48 h; summary of the method: as §1
[31] = system: RXF 393; experiment: Cytotoxicity against human RXF393 cells after 48 hrs by SRB assay; format: functional; details: RXF 393, 48 h; summary of the method: as §1
[32] = system: MDA-MB-468; experiment: Cytotoxicity against human MDA-MB-468 cells after 48 hrs by SRB assay; format: functional; details: MDA-MB-468, 48 h; summary of the method: as §1
[33] = system: SF-268; experiment: Cytotoxicity against human SF268 cells after 48 hrs by SRB assay; format: functional; details: SF-268, 48 h; summary of the method: as §1
[34] = system: MOLT-4; experiment: Cytotoxicity against human MOLT4 cells after 48 hrs by SRB assay; format: functional; details: MOLT-4, 48 h; summary of the method: as §1
[35] = system: UACC-257; experiment: Cytotoxicity against human UACC257 cells after 48 hrs by SRB assay; format: functional; details: UACC-257, 48 h; summary of the method: as §2
[36] = read-out: LC50 (the source's name)

C=C1C(=O)O[C@H]2[C@H]1CC/C(COC(=O)NCCCCNC(=O)OC/C1=C/CC[C@@]3(C)O[C@H]3[C@H]3OC(=O)C(=C)[C@@H]3CC1)=C\CC[C@@]1(C)O[C@@H]21
GI50 [1]: 0.27 µM | CC50 [1, 36]: > 100 µM | GI50 [2]: 0.75 µM | CC50 [2, 36]: 7.06 µM | GI50 [3]: 1.77 µM | CC50 [3, 36]: 30.5 µM | Ratio EC50 [4]: 2 | EC50 [5]: 2.2 µM | GI50 [6]: 13 µM | CC50 [6, 36]: 57.7 µM | GI50 [7]: 0.46 µM | CC50 [7, 36]: 5.79 µM | GI50 [8]: 1.61 µM | CC50 [8, 36]: 11.3 µM | GI50 [9]: 3.44 µM | CC50 [9, 36]: 39.8 µM | GI50 [10]: 2.55 µM | LC50 (concentration killing half the cell population) [10]: 30.5 µM | GI50 [11]: 1.99 µM | CC50 [11, 36]: 9.11 µM | GI50 [12]: 1.77 µM | CC50 [12, 36]: 29.3 µM | GI50 [13]: 12.7 µM | CC50 [13, 36]: 50.4 µM | GI50 [14]: 6.36 µM | CC50 [14, 36]: 43.9 µM | GI50 [15]: 1.97 µM | CC50 [15, 36]: 16.3 µM | GI50 [16]: 2.75 µM | CC50 [16, 36]: 39.5 µM | GI50 [17]: 0.45 µM | CC50 [17, 36]: 8.43 µM | GI50 [18]: 2.35 µM | CC50 [18, 36]: 9.73 µM | GI50 [19]: 3.18 µM | CC50 [19, 36]: 43.3 µM | GI50 [20]: 2.18 µM | CC50 [20, 36]: 40.2 µM | GI50 [21]: 0.66 µM | CC50 [21, 36]: > 100 µM | GI50 [22]: 0.58 µM | CC50 [22, 36]: 5.56 µM | EC50 [23]: 2 µM | GI50 [24]: 0.54 µM | CC50 [24, 36]: > 100 µM | GI50 [25]: 1.75 µM | CC50 [25, 36]: 7.79 µM | GI50 [26]: 2.19 µM | CC50 [26, 36]: 66.3 µM | GI50 [27]: 5.61 µM | CC50 [27, 36]: 56.3 µM | GI50 [28]: 7.61 µM | CC50 [28, 36]: 47.7 µM | GI50 [29]: 0.51 µM | CC50 [29, 36]: 5.15 µM | GI50 [30]: 2.18 µM | CC50 [30, 36]: 30.4 µM | GI50 [31]: 1.44 µM | CC50 [31, 36]: 7.84 µM | GI50 [32]: 0.42 µM | LC50 [32]: 7.76 µM | GI50 [33]: 3.18 µM | CC50 [33, 36]: 51 µM | GI50 [34]: 1.47 µM | CC50 [34, 36]: > 100 µM | GI50 [35]: 1.68 µM | CC50 [35, 36]: 22.9 µM
